Measurements from ChEMBL document CHEMBL5506039, “Discovery and Optimization of Tambjamines as a Novel Class of Antileishmanial Agents” (J Med Chem, 2024).
Activity calls are given as the source filed them. No cut-off for these calls is given here.

Tests used:
Leishmania mexicana [1] = assay: (§1) Antileishmanial activity against Leishmania mexicana MNYC/BZ/62/M379 amastigotes expressing red-shifted firefly luciferase from integrated ribosomal (28S) RNA locus infected in mouse J774.A1 cells assessed as parasite survival at 0.1 uM measured after 96 hrs by luminescence based analysis relative to control; type: functional; conditions: MNYC/BZ/62/M379, J774.A1
[2] = Cytotoxicity against mouse J774.A1 cells assessed as cell survival at 0.1 uM measured after 96 hrs by SYBR Green II dye based analysis relative to control; type: toxicity; conditions: read-out: Survival
Summary of the method: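 Uninfected J774A.1 mouse macrophages were plated at 1 × 10⁴ cells/well in DMEM with 10% heat-inactivated FBS and left 3 h at 37 °C to reattach. Compounds were added from DMSO, and analogues were screened at 0.1 μM. After 96 h at 37 °C in 5% CO₂, medium was removed. SYBR Green II (1:1000 in 1% Triton/PBS) was added for 1 h in the dark at room temperature, and fluorescence was read at Ex 485/Em 535 as a DNA-content measure of viability.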

Leishmania mexicana [3] = assay: as §1, with “assessed as inhibition of parasite growth” for “assessed as parasite survival”, “of parasite growth at 0.1” for “as parasite survival at 0.1”; type: functional; conditions: MNYC/BZ/62/M379, J774.A1, read-out: INH
Leishmania mexicana [4] = assay: Antileishmanial activity against Leishmania mexicana MNYC/BZ/62/M379 amastigotes expressing red-shifted firefly luciferase from integrated ribosomal (28S) RNA locus infected in mouse J774.A1 cells assessed as reduction in parasite survival measured after 96 hrs by luminescence based analysis; type: functional, organism-based; conditions: MNYC/BZ/62/M379, J774.A1, 96 h
Summary of the method: (§2)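 J774A.1 macrophages infected with stationary-phase luciferase-expressing promastigotes at 10:1 parasites:macrophage, overnight at 37 °C, 5% CO₂. Non-internalized parasites washed off and 1 × 10⁴ cells/well replated in MEM/10% HI-FBS. Compounds in DMSO added as serial 3-fold dilutions (typically 10 μM–1 nM) for 96 h. Luciferase luminescence read; EC50 from log-transformed sigmoidal variable-slope fit. Mean ± SD of ≥2 independent experiments.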

[5] = Cytotoxicity against mouse J774.A1 cells assessed as reduction in cell survival measured after 96 hrs by SYBR Green II dye based analysis; type: toxicity
Summary of the method: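 Uninfected J774A.1 macrophages, 1 × 10⁴ cells/well in DMEM/10% HI-FBS, reattached 3 h, then exposed to compounds for 96 h. DNA content read after lysis with SYBR Green II (1:1000 in 1% Triton/PBS), 1 h dark at room temperature, fluorescence Ex 485/Em 535.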

[6] = Therapeutic index, ratio of EC50 for mouse J774.A1 cells to EC50 for antileishmanial activity against Leishmania mexicana MNYC/BZ/62/M379 amastigotes expressing red-shifted firefly luciferase from integrated ribosomal (28S) RNA locus infected in mouse J774.A1 cells; type: toxicity, cell-based; conditions: read-out: TI
[7] = Metabolic stability in pre-warmed pooled human liver microsomes assessed as half life at 1 uM measured upto 60 mins by LC-MS analysis; type: ADME, Microsome
Summary of the method: (§3)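 Compound at 1 μM final with 0.5 mg/mL pooled human or mouse liver microsomes, 1.3 mM NADP and 3.3 mM MgCl₂ in 100 mM potassium phosphate, pH 7.4. Reaction started with 1 U/mL G6PD at 37 °C with shaking.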

[8] = Metabolic stability in pre-warmed pooled mouse liver microsomes assessed as half life at 1 uM measured upto 60 mins by LC-MS analysis; type: ADME, Microsome; summary of the method: as §3
Leishmania donovani = assay: Antileishmanial activity against Leishmania donovani amastigotes expressing red-shifted firefly luciferase from integrated ribosomal (28S) RNA locus infected in mouse J774.A1 cells assessed as reduction in parasite growth measured after 96 hrs by luminescence based analysis; type: functional, organism-based; conditions: J774.A1, 96 h; summary of the method: as §2
HepG2 = assay: Cytotoxicity against human HepG2 cells assessed as inhibition of cell growth incubated for 48 hrs by MTT assay; type: toxicity, cell-based
Summary of the method: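 HepG2 cells, 2.5 × 10⁴/well in supplemented complete MEM, settled overnight at 37 °C, 5% CO₂. Compounds given as 11 duplicate 1.6-fold dilutions, 10 to 0.15 μg/mL, for 48 h. MTT added for 1 h in the dark at room temperature, formazan dissolved in acidified isopropanol, absorbance read. Triplicate runs; IC50 by sigmoidal variable-slope regression.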

[9] = Therapeutic index, ratio of IC50 for human HepG2 cells to EC50 for antileishmanial activity against Leishmania donovani amastigotes expressing red-shifted firefly luciferase from integrated ribosomal (28S) RNA locus infected in mouse J774.A1 cells; type: toxicity, cell-based; conditions: read-out: TI
Summary of the method: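 TI computed as HepG2 IC50 divided by L. donovani EC50. HepG2: MTT assay with 48 h exposure to 10–0.15 μg/mL (1.6-fold dilutions), triplicates, sigmoidal variable-slope fit. Amastigotes: J774A.1 macrophages infected with RS-luciferase promastigotes at 10:1, washed after 24 h, then 96 h compound exposure (3-fold dilutions, 10 μM–1 nM) in MEM/10% HI-FBS at 37 °C, 5% CO₂; luciferase readout.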

Leishmania mexicana [10] = assay: Antileishmanial activity against Leishmania mexicana amastigotes expressing red-shifted firefly luciferase from integrated ribosomal (28S) RNA locus infected in female BALB/c mouse assessed as retardation of lesion progression by measuring reduction in footpad lesion at 40 mg/kg/day, po …; type: functional, organism-based; conditions: time 20-29 day
Leishmania mexicana [11] = assay: Antileishmanial activity against Leishmania mexicana amastigotes expressing red-shifted firefly luciferase from integrated ribosomal (28S) RNA locus infected in female BALB/c mouse assessed as retardation of lesion progression by measuring reduction in luminescence signal over infected footpad at …; type: functional, organism-based; conditions: dose 40.0 mg/kg/day, route po, time 20-29 day
[12] = AUC (0 to last) in male ICR-CD1 mouse liver at 40 mg/kg, po administered as single dose and measured upto 72 hrs; type: ADME, organism-based; conditions: in vivo
Summary of the method: (§4)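 Oral (intragastric) single dose, formulated in 50% PEG-400:50% sterile water, given to male ICR-CD1 mice (23–28 g), three per time point. Terminal cardiac-puncture blood (heparinized) and liver taken at 0, 0.5, 1, 2, 4, 8, 24, 30, 48, 54 and 72 h. Plasma separated by centrifugation at 4 °C. Samples held at −80 °C before drug quantitation and PK parameter calculation.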

[13] = Cmax in male ICR-CD1 mouse liver at 40 mg/kg, po administered as single dose and measured upto 72 hrs; type: ADME, organism-based; conditions: in vivo; summary of the method: as §4
[14] = Tmax in male ICR-CD1 mouse liver at 40 mg/kg, po administered as single dose and measured upto 72 hrs; type: ADME, organism-based; conditions: in vivo; summary of the method: as §4
[15] = Apparent elimination half life in male ICR-CD1 mouse liver at 40 mg/kg, po administered as single dose and measured upto 72 hrs; type: ADME, organism-based; conditions: in vivo; summary of the method: as §4
[16] = AUC (0 to infinity) in male ICR-CD1 mouse liver at 40 mg/kg, po administered as single dose and measured upto 72 hrs; type: ADME, organism-based; conditions: in vivo; summary of the method: as §4
[17] = Extrapolated AUC in male ICR-CD1 mouse liver at 40 mg/kg, po administered as single dose and measured upto 72 hrs; type: ADME, organism-based; conditions: in vivo; summary of the method: as §4
[18] = Cmax in male ICR-CD1 mouse plasma at 40 mg/kg, po administered as single dose and measured upto 72 hrs; type: ADME, organism-based; conditions: in vivo; summary of the method: as §4
[19] = Tmax in male ICR-CD1 mouse plasma at 40 mg/kg, po administered as single dose and measured upto 72 hrs; type: ADME, organism-based; conditions: in vivo; summary of the method: as §4
[20] = Apparent elimination half life in male ICR-CD1 mouse plasma at 40 mg/kg, po administered as single dose and measured upto 72 hrs; type: ADME, organism-based; conditions: in vivo; summary of the method: as §4
[21] = AUC (0 to last) in male ICR-CD1 mouse plasma at 40 mg/kg, po administered as single dose and measured upto 72 hrs; type: ADME, organism-based; conditions: in vivo; summary of the method: as §4
[22] = AUC (0 to infinity) in male ICR-CD1 mouse plasma at 40 mg/kg, po administered as single dose and measured upto 72 hrs; type: ADME, organism-based; conditions: in vivo; summary of the method: as §4
[23] = Extrapolated AUC in male ICR-CD1 mouse plasma at 40 mg/kg, po administered as single dose and measured upto 72 hrs; type: ADME, organism-based; conditions: in vivo; summary of the method: as §4
[24] = Mutagenicity in Salmonella typhimurium TA100 assessed as increase in revertant rate upto 10 uM incubated for 96 hrs in presence of S9 fraction by AMES test; type: toxicity, subcellular; conditions: salmonella enterica subsp. enterica serovar typhimurium, s9, 96 h
Summary of the method: (§5)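 96-well Ames format: overnight 37 °C cultures of TA98 and TA100 mixed with exposure medium, with or without S9. Compound tested up to 10 μM, plates incubated 96 h at 37 °C and positive wells over background scored visually. Positive controls were 2-aminoanthracene (with S9) and 4-nitroquinoline N-oxide plus 2-nitrofluorene (without S9).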

[25] = Mutagenicity in Salmonella typhimurium TA100 assessed as increase in revertant rate upto 10 uM incubated for 96 hrs in absence of S9 fraction by AMES test; type: toxicity; conditions: salmonella enterica subsp. enterica serovar typhimurium, s9, 96 h; summary of the method: as §5
[26] = Mutagenicity in Salmonella typhimurium […] assessed as increase in revertant rate upto 10 uM incubated for 96 hrs in presence of S9 fraction by AMES test; type: toxicity, subcellular; conditions: salmonella enterica subsp. enterica serovar typhimurium, s9, 96 h; summary of the method: as §5
[27] = Mutagenicity in Salmonella typhimurium […] assessed as increase in revertant rate upto 10 uM incubated for 96 hrs in absence of S9 fraction by AMES test; type: toxicity; conditions: salmonella enterica subsp. enterica serovar typhimurium, s9, 96 h; summary of the method: as §5

| SMILES | survival at 0.1 µM (Leishmania mexicana [1]) [%] | viability at 96 h, 0.1 µM [2] [%] | percent inhibition of parasite growth at 0.1 µM (Leishmania mexicana [3]) [%] | EC50 (Leishmania mexicana [4]) [nM] | EC50 at 96 h [5] [nM] | selectivity ratio [6] | half-life at 1 µM [7] [h] | half-life at 1 µM [8] [h] | IC50 (HepG2) [nM] | also measured |
| --- | --- | --- | --- | --- | --- | --- | --- | --- | --- | --- |
| CC1=C(C)/C(=C/NC2CCCCCCC2)N=C1c1ccc[nH]1 | 33.5 | 43.5 | < 80 |  |  |  |  |  |  |  |
| CC1=C(C)/C(=C/NC2CCCCCC2)N=C1c1ccc(CC(C)C)[nH]1.Cl | 2.3 | 74.5 | > 96 | 44.3 | 1240 | 28 | > 1 | > 1 |  |  |
| CC1=CC(c2ccc[nH]2)=N/C1=C\NC1CCCCCC1 | 26.3 | 88.4 | ~75 |  |  |  |  |  |  |  |
| CC1=C(C)/C(=C/NC2CCCCCC2)N=C1c1ccc[nH]1.Cl | 18.2 | 62.8 | < 80 | 55 | 908 | 16 | 0.752 |  | 21300 | EC50 (Leishmania donovani): 79.5 nM; selectivity ratio [9]: 268 |
| CCC1=CC(c2ccc[nH]2)=N/C1=C\NC1CCCCCC1 | 42.1 | 88.7 | ~60 |  |  |  |  |  |  |  |
| C(/NC1CCCCC1)=C1/N=C(c2ccc[nH]2)C2=C1CCCC2.Cl | 40.9 | 60.3 |  | 130 | 2930 | 23 | 0.445 |  | 8210 | Activity (Leishmania mexicana [10]): Active; Activity (Leishmania mexicana [11]): Active |
| COC1=CC(c2ccc[nH]2)=N/C1=C\Nc1ccc(Cl)c(OC)c1.Cl | 77.6 | 57.3 | ~22 |  |  |  | > 1 | > 1 |  |  |
| CCC1=C(CC)/C(=C/N[C@H]2CC[C@H](C)CC2)N=C1c1ccc[nH]1.Cl | 17.1 | 87.8 |  | 73.3 | 1420 | 19 | 0.388 |  | 15900 | Activity (Leishmania mexicana [10]): Active; Activity (Leishmania mexicana [11]): Active |
| COC1=CC(c2ccc[nH]2)=N/C1=C\NC1CCCCCC1.Cl | 4.84 | 99.6 | > 95 | 32.5 | 550 | 17 | 0.868 |  |  | EC50 (Leishmania donovani): 139 nM; selectivity ratio [9]: 73 |
| CCc1ccc(C2=N/C(=C\NC3CCCCCCC3)C(C)=C2C)[nH]1.Cl | 1.3 | 53.6 | > 96 | 31.4 | 573 | 18 | > 1 | > 1 |  |  |
| COC1=CC(c2ccc(Cc3ccc(OC)cc3)[nH]2)=N/C1=C\Nc1ccc(Cl)cc1 | 93.5 | 101 | ~7 |  |  |  |  |  |  |  |
| CCc1ccc(C2=N/C(=C\NC3CCCCCC3)C(C)=C2C)[nH]1.Cl | 3.7 | 71.2 | > 96 | 40.9 | 1140 | 28 | > 1 | > 1 | 2990 | Activity (Leishmania mexicana [10]): Active; Activity (Leishmania mexicana [11]): Active; AUClast [12]: 22982 ng·h/mL; Cmax [13]: 3667 ng/mL; Tmax [14]: 2 h; betat1/2(app) [15]: > 36 h; AUC [16]: 23043 ng·h/mL; %AUCextra [17]: 0.262%; Cmax [18]: 35 ng/mL; Tmax [19]: 0 h; betat1/2(app) [20]: > 72 h; AUClast [21]: 2421 ng·h/mL; AUC [22]: 206250 ng·h/mL; %AUCextra [23]: 98.8%; Activity [24]: Non-Toxic; Activity [25]: Non-Toxic; Activity [26]: Non-Toxic; Activity [27]: Non-Toxic |
| COC1=CC(c2ccc[nH]2)=N/C1=C\Nc1ccc(F)c(OC)c1.Cl | 98.3 | 58.7 | ~2 |  |  |  | > 1 |  |  |  |
